Reference: ChEMBL document CHEMBL5678818, “Discovery of potent SOS1 inhibitors that block RAS activation via disruption of the RAS-SOS1 interaction” (Proc Natl Acad Sci U S A, 2019)

Key:
[1] = biological target: Fibroblast growth factor receptor 3 (Homo sapiens) (UniProt P22607); experiment: Inhibition of FGFR3 (unknown origin) assessed as residual activity at 1000 nM by KINOMEscan analysis relative to control
[2] = biological target: Tyrosine-protein kinase Lck (Homo sapiens) (UniProt P06239); experiment: Inhibition of LCK (unknown origin) assessed as residual activity at 1000 nM by KINOMEscan analysis relative to control
[3] = biological target: T1, Serine/threonine-protein kinase 3 (Homo sapiens) (UniProt Q13188); experiment: Inhibition of MST2 (unknown origin) assessed as residual activity at 1000 nM by KINOMEscan analysis relative to control
T1 sequence (whole entry): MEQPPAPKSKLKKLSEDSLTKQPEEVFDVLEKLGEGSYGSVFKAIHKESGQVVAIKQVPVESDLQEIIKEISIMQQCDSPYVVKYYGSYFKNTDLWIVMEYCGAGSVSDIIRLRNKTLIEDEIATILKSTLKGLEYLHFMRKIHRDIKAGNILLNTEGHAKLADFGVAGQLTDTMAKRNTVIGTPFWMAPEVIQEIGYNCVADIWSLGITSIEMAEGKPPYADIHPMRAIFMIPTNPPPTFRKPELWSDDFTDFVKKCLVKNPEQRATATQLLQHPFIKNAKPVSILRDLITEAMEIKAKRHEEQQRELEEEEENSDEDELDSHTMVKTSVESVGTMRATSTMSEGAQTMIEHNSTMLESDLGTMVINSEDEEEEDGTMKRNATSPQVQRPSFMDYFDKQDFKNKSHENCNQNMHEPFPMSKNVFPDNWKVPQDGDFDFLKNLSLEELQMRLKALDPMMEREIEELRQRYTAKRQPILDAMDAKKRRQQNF

[4] = biological target: Eukaryotic translation initiation factor 2-alpha kinase 1 (Homo sapiens) (UniProt Q9BQI3); experiment: Inhibition of EIF2AK1 (unknown origin) assessed as residual activity at 1000 nM by KINOMEscan analysis relative to control
[5] = biological target: Casein kinase II subunit alpha (Homo sapiens) (UniProt P68400); experiment: Inhibition of CSNK2A1 (unknown origin) assessed as residual activity at 1000 nM by KINOMEscan analysis relative to control
[6] = biological target: Leucine-rich repeat serine/threonine-protein kinase 2 (Homo sapiens) (UniProt Q5S007); experiment: Inhibition of LRRK2 (unknown origin) assessed as residual activity at 1000 nM by KINOMEscan analysis relative to control
K562 = experiment: Antiproliferative activity against human K562 cells assessed as inhibition of cell viability incubated for 72 hrs by Cell Titer Glo assay; type: functional, cell-based; conditions: K562, 72 h
Procedure, shortened: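 K-562 cells (wild-type KRAS, sourced from ATCC) were tested for antiproliferative response.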

[7] = biological target: T2, NUAK family SNF1-like kinase 1 (Homo sapiens) (UniProt O60285); experiment: Inhibition of ARK5 (unknown origin) assessed as residual activity at 1000 nM by KINOMEscan analysis relative to control
T2 sequence (whole entry): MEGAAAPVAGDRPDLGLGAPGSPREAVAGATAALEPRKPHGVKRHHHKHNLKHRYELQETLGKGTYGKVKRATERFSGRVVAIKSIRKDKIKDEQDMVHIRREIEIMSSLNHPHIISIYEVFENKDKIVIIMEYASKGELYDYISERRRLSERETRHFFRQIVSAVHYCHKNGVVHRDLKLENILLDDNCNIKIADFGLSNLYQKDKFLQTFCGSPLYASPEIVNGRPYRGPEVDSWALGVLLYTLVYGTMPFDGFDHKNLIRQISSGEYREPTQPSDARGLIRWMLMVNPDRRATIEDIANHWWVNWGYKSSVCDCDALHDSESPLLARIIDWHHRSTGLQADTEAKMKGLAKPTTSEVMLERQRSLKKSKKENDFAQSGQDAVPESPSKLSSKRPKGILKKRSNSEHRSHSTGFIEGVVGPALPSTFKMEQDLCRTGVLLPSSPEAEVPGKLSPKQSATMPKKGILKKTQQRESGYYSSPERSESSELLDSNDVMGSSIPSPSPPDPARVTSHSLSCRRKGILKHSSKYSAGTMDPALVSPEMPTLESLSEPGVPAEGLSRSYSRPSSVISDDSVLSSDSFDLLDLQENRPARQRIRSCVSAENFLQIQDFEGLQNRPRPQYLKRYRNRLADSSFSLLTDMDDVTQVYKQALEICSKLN

[8] = biological target: Serine/threonine-protein kinase 33 (Homo sapiens) (UniProt Q9BYT3); experiment: Inhibition of STK33 (unknown origin) assessed as residual activity at 1000 nM by KINOMEscan analysis relative to control
[9] = system: Phosphatidylinositol 4,5-bisphosphate 3-kinase catalytic subunit alpha isoform (Homo sapiens), P42336 [E542K]; experiment: Inhibition of PIK3CA E542K mutant (unknown origin) assessed as residual activity at 1000 nM by KINOMEscan analysis relative to control
[10] = biological target: Serine/threonine-protein kinase VRK2 (Homo sapiens) (UniProt Q86Y07); experiment: Inhibition of VRK2 (unknown origin) assessed as residual activity at 1000 nM by KINOMEscan analysis relative to control
[11] = biological target: Calcium-dependent protein kinase 1 (Plasmodium falciparum) (UniProt P62344); experiment: Inhibition of Plasmodium falciparum CDPK1 assessed as residual activity at 1000 nM by KINOMEscan analysis relative to control
[12] = biological target: T3, Dual specificity mitogen-activated protein kinase kinase 4 (Homo sapiens) (UniProt P45985); experiment: Inhibition of MEK4 (unknown origin) assessed as residual activity at 1000 nM by KINOMEscan analysis relative to control
T3 sequence (whole entry): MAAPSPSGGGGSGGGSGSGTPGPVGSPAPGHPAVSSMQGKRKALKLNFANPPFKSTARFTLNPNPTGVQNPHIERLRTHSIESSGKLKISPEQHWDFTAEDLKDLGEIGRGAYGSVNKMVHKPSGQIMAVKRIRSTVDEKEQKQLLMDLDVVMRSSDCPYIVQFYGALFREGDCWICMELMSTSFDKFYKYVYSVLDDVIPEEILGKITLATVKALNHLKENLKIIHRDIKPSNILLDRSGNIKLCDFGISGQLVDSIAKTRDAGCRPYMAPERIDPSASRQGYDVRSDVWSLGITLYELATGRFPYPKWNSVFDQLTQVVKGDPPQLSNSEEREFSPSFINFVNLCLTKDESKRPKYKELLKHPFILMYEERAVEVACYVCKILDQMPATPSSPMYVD

[13] = biological target: MAP kinase-interacting serine/threonine-protein kinase 2 (Homo sapiens) (UniProt Q9HBH9); experiment: Inhibition of MKNK2 (unknown origin) assessed as residual activity at 1000 nM by KINOMEscan analysis relative to control
[14] = biological target: Serine/threonine-protein kinase PAK 6 (Homo sapiens) (UniProt Q9NQU5); experiment: Inhibition of PAK6 (unknown origin) assessed as residual activity at 1000 nM by KINOMEscan analysis relative to control
Sequence of Serine/threonine-protein kinase PAK 6 (Homo sapiens) (Q9NQU5 whole entry, looked up): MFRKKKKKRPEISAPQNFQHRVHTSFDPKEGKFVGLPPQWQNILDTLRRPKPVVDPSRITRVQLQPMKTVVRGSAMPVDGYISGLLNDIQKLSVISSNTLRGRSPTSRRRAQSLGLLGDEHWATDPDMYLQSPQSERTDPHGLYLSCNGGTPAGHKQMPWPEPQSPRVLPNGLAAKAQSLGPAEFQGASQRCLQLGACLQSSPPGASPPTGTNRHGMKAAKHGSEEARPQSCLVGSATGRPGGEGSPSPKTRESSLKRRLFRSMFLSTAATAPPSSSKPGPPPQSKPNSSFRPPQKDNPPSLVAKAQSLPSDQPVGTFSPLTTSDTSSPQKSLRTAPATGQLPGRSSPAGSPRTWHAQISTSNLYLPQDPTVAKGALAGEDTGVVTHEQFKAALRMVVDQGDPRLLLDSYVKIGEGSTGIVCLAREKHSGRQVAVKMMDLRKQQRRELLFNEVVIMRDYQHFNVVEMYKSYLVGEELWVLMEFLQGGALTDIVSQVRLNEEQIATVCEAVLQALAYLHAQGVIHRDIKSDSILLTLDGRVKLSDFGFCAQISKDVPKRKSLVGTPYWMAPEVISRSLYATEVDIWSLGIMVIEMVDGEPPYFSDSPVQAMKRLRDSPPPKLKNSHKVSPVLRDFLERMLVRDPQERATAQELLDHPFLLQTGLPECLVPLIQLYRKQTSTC

Sequence of Serine/threonine-protein kinase VRK2 (Homo sapiens) (Q86Y07 whole entry): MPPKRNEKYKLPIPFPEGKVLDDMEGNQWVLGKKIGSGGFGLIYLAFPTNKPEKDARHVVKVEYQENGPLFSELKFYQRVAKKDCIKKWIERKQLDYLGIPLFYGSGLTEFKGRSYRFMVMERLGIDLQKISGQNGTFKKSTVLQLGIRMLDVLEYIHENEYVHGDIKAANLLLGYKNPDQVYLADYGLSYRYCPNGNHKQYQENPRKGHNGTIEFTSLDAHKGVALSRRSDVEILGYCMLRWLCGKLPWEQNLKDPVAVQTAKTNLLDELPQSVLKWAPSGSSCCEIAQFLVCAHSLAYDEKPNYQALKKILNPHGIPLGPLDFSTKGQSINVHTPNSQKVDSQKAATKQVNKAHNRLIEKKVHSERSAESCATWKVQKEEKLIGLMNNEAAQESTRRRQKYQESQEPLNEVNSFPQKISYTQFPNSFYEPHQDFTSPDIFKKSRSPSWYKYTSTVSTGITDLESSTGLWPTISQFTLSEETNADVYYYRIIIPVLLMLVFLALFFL
Sequence of MAP kinase-interacting serine/threonine-protein kinase 2 (Homo sapiens) (Q9HBH9 whole entry, looked up): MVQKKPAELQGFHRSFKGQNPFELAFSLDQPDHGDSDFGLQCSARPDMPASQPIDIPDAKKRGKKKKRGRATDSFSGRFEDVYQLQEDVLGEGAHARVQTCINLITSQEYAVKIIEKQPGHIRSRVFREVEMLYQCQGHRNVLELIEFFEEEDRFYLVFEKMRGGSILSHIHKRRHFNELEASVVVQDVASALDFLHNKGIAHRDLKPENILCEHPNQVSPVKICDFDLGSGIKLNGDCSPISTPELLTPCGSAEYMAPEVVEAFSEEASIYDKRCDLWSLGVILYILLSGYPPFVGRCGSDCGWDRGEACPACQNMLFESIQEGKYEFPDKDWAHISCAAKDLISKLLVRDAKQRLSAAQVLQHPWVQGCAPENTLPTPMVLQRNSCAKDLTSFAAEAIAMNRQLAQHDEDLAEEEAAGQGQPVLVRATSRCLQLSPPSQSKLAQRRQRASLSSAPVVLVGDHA
Sequence of Phosphatidylinositol 4,5-bisphosphate 3-kinase catalytic subunit alpha isoform (Homo sapiens), P42336 [E542K] (P42336 whole entry E542K, canonical isoform): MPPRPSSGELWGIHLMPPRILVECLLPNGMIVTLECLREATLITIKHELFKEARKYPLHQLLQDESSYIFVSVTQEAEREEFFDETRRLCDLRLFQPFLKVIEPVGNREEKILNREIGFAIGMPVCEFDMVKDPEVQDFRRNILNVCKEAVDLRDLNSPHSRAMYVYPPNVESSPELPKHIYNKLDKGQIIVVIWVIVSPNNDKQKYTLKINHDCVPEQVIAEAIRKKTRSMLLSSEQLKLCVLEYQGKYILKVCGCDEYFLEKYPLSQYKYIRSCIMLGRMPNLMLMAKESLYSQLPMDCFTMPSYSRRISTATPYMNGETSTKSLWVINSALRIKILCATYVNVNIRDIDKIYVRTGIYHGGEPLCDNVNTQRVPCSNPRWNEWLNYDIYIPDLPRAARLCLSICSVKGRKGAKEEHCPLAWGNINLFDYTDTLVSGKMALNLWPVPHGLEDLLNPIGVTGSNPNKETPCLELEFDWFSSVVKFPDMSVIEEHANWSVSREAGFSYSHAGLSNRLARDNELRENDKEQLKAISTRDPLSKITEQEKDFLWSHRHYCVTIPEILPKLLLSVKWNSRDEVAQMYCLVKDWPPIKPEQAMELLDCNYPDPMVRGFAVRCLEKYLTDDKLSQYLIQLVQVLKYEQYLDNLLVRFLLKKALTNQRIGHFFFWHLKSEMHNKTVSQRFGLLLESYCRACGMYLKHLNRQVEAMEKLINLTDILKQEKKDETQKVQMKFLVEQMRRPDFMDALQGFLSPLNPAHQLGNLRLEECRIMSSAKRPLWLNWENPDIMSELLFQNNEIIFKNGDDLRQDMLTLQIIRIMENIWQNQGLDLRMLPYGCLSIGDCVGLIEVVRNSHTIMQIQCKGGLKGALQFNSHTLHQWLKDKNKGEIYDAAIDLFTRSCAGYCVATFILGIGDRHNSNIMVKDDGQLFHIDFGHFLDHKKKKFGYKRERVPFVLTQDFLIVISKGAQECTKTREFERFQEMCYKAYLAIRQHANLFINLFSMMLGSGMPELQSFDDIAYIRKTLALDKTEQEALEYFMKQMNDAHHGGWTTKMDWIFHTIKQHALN
Sequence of Fibroblast growth factor receptor 3 (Homo sapiens) (P22607 23-806 limits assumed): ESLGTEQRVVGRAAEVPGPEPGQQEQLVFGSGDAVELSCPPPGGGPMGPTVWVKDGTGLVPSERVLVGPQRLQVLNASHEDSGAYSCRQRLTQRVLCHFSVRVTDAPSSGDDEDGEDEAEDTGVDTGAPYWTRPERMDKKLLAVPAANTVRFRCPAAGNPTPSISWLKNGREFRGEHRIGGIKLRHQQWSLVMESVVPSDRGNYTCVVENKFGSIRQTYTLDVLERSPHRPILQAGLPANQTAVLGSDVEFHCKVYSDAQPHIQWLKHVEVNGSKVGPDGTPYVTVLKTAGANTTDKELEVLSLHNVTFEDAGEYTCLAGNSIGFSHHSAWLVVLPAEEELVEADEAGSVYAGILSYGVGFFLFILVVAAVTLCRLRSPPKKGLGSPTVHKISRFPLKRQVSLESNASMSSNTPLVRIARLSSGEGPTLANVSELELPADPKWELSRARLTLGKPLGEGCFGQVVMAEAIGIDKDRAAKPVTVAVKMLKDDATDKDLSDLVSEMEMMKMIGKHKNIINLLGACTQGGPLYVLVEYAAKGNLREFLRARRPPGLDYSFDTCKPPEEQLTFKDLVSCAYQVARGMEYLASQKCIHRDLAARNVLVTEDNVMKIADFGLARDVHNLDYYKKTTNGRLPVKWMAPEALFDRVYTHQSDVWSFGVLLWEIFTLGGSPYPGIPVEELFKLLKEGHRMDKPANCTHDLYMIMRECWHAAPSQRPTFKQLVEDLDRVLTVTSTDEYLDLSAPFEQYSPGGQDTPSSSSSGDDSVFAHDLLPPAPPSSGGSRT
Sequence of Eukaryotic translation initiation factor 2-alpha kinase 1 (Homo sapiens) (Q9BQI3 whole entry): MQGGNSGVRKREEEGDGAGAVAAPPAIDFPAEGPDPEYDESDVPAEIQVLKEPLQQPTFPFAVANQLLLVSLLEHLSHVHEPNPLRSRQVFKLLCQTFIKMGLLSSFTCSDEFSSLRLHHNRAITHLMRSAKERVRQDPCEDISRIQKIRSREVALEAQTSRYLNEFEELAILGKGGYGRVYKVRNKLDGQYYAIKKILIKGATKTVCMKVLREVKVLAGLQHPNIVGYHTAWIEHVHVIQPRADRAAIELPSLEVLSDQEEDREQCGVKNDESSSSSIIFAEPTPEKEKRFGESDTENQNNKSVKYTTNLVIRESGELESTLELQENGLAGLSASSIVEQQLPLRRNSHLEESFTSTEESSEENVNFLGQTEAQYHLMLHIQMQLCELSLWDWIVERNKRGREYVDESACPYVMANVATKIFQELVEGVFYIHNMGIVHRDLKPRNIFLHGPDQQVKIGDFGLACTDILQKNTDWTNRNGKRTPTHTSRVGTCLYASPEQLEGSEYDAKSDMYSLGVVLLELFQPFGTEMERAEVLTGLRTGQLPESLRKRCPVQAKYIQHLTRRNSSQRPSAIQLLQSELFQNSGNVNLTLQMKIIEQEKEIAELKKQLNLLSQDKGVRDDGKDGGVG
Sequence of Calcium-dependent protein kinase 1 (Plasmodium falciparum) (P62344 2-524 limits assumed): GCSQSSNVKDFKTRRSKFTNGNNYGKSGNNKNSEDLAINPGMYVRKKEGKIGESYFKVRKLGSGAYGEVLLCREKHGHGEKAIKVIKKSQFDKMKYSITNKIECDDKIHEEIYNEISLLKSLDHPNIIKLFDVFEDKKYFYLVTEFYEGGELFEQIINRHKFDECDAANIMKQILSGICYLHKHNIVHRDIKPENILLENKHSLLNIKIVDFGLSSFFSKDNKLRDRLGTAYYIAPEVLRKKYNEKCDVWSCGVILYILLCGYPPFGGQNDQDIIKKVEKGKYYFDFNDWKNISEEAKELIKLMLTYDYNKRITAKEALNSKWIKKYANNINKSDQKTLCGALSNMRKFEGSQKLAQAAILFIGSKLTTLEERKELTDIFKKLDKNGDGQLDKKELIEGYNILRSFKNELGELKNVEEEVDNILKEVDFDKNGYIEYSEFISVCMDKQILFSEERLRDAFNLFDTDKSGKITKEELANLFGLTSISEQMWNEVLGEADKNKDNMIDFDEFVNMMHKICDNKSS
Sequence of Casein kinase II subunit alpha (Homo sapiens) (P68400 whole entry, looked up): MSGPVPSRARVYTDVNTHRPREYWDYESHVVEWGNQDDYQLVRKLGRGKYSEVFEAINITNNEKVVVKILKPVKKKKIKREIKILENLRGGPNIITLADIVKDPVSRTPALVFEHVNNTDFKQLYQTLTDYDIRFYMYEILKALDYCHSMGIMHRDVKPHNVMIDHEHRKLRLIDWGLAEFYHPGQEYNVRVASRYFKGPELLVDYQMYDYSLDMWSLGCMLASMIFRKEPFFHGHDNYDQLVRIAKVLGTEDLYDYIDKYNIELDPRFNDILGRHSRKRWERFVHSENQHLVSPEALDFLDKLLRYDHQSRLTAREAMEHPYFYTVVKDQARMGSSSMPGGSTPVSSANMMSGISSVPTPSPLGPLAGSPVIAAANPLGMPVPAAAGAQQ

| Compound | Activity [1] [%] | Activity [2] [%] | Activity [3] [%] | Activity [4] [%] | Activity [5] [%] | Activity [6] [%] | IC50 (K562) [nM] | Activity [7] [%] | Activity [8] [%] | Activity [9] [%] | Activity [10] [%] | Activity [11] [%] | Activity [12] [%] | Activity [13] [%] | Activity [14] [%] |
| --- | --- | --- | --- | --- | --- | --- | --- | --- | --- | --- | --- | --- | --- | --- | --- |
| COc1cc2nc(C)nc(N[C@H](C)c3cccc(-c4cn[nH]c4)c3)c2cc1OC | 100 | 56 | 79 | 100 | 70 | 94 | 3100 | 100 | 100 | 78 | 93 | 81 | 100 | 89 | 88 |
| COc1cc2ncnc(N[C@H](C)c3cccc4ccccc34)c2cc1OC | 100 | 70 | 96 | 88 | 100 | 99 | – | 83 | 68 | 96 | 81 | 62 | 97 | 100 | 91 |
| CNCc1ccccc1-c1csc([C@@H](C)Nc2nc(C)nc3cc(OC)c(OC)cc23)c1 [BAY-293] | – | – | – | – | – | – | 1090 | – | – | – | – | – | – | – | – |
